Measurements of several laboratories.
Target: Mitogen-activated protein kinase 11 (MAPK11, Homo sapiens, UniProt Q15759)

Structure (SMILES)	observed	action	method	concentration	quantity	result
Cc1cc(-n2nc(Cc3cc(F)cc(C(F)(F)F)c3)nc2C)ccc1C(N)=O	cell-free assay		competition with immobilised ligand	1 µM	remaining binding	90%
COc1cc(Cl)c(C(=O)N[C@@H](CN[C@H]2CC[C@@H](N)CC2)Cc2ccc(C#N)cc2)cc1-c1ccc(CN[C@H](C)c2ccc(C)cc2)o1	enzyme activity	inhibitor		1 µM	remaining activity	92%
Nc1nc(Nc2ccccc2)sc1C(=O)c1c(F)cccc1F	enzyme activity	inhibitor		10 µM	remaining activity	12%
COc1cc(Nc2cnc(C#N)c(O[C@H](C)CN(C)C)n2)ncc1-c1cnn(C)c1	enzyme activity	inhibitor	radiometric	1 µM	remaining activity	96%
CC(C)(C)c1nc2c(s1)c1nc(N)ncc1c1ccc(NS(=O)(=O)c3c(F)cccc3F)c(F)c12	enzyme activity	inhibitor	radiometric	1 µM	remaining activity	101%
O=C(Nc1cnn(-c2csc(C(=O)NC3COC3)c2)c1)Nc1ccccc1Cl	enzyme activity	inhibitor		5 µM	remaining activity	101%
FC(F)c1nc2ccccc2n1-c1nc(N2CCOCC2)nc(N2CCOCC2)n1	enzyme activity	inhibitor		10 µM	remaining activity	95%
CCCCNc1ncc2c(-c3ccc(F)cc3)nn(C[C@H]3CC[C@H](N)CC3)c2n1	target engagement in cells	inhibitor	chemoproteomics	20 mM	inhibition	36.9%
Cn1c2c(c3ccccc31)C(C#N)C(C)(C)NC2=O (stereo not shown)	thermal stability		DSF	10 µM	ΔTm	-0.7 °C
CC(C)(O)[C@H]1CC[C@H](Nc2ccc3ncc(-c4cccc(C(F)(F)F)c4)n3n2)CC1	enzyme activity	inhibitor		1 µM	remaining activity	103%
CC(C)(O)c1cncc(-c2nc3ccc(F)cc3n2C2CC2)c1	cell-free assay		competition with immobilised ligand	1 µM	remaining binding	100%
Cc1ccc(Nc2nccc(N(C)c3ccc4c(C)n(C)nc4c3)n2)cc1S(N)(=O)=O	enzyme activity	inhibitor		0.3 µM	inhibition	-6%
N#CCCc1ccc2c(c1)-c1[nH]c3ccc([N+](=O)[O-])cc3c1CC(=O)N2	cell-free assay			0.5 µM	remaining signal	101%
CCCOc1ccc(OC)c(F)c1C(=O)c1ccc(C(=O)N[C@@H]2CNC[C@H]2NC(=O)c2ccc3[nH]ncc3c2)cc1	enzyme activity	inhibitor		10 µM	remaining activity	96%
O=C(O)[C@H]1[C@H](Cn2nnc3ccccc3c2=O)CC[C@@H]1C(=O)c1ccc(OCCC2CCOCC2)cc1	cell-free assay		competition with immobilised ligand	1 µM	remaining binding	78%
CNC(=O)c1cc(Oc2ccc(NC(=O)Nc3ccc(Cl)c(C(F)(F)F)c3)cc2)ccn1	cell-free assay			0.5 µM	remaining signal	46.9%
Cc1nc(Cc2cccc(C(F)(F)F)c2)sc1-c1ccc(C(N)=O)nc1	cell-free assay		competition with immobilised ligand	1 µM	remaining binding	95%
Cn1c2c(c3ccc(Cl)c(Cl)c31)C(C#N)C1(CCCC1)NC2=O (stereo not shown)	thermal stability		DSF	10 µM	ΔTm	0.9 °C
O=C(Nc1ccc(Oc2ccc(F)cc2)cc1)N1CCc2ncccc2[C@H]1c1ccc(F)cc1	cell-free assay		competition with immobilised ligand	1 µM	remaining binding	100%
CNCc1ccc(-c2cc(-c3nc(-c4ccc(S(=O)(=O)C(C)C)cc4)cnc3N)on2)cc1	enzyme activity	inhibitor		2 µM	inhibition	11%
CCC1(CC)NC(=O)c2c(c3ccc(Cl)c(Cl)c3n2C)C1C#N (stereo not shown)	thermal stability		DSF	10 µM	ΔTm	0.1 °C
NS(=O)(=O)c1cc(NC(=O)Cc2ccccc2)ccc1Oc1cccc(Cl)c1	cell-free assay		competition with immobilised ligand	1 µM	remaining binding	100%
